How the values were obtained:
Adenosine receptor A3 = molecular target: T1, Adenosine receptor A3 (Homo sapiens, UniProt P0DMS8); experiment: Displacement of [3H]PSB-11 from recombinant human adenosine receptor A3 expressed in CHO cell membranes
T1 sequence (P0DMS8 whole entry): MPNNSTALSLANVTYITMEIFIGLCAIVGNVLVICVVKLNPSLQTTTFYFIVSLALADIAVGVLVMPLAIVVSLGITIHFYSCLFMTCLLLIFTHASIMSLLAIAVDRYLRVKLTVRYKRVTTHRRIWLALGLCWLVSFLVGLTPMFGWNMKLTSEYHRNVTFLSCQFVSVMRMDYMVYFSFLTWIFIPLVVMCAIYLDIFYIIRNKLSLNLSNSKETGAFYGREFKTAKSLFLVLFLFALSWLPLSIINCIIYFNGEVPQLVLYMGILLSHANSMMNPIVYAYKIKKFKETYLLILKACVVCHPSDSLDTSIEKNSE

Adenosine receptor A2a = Adenosine receptor A2a (Rattus norvegicus, UniProt P30543); experiment: Displacement of [3H]MSX2 from adenosine receptor A2a in rat brain striatal membranes; format: cell membranes, Membrane
Sequence of Adenosine receptor A2a (P30543 whole entry): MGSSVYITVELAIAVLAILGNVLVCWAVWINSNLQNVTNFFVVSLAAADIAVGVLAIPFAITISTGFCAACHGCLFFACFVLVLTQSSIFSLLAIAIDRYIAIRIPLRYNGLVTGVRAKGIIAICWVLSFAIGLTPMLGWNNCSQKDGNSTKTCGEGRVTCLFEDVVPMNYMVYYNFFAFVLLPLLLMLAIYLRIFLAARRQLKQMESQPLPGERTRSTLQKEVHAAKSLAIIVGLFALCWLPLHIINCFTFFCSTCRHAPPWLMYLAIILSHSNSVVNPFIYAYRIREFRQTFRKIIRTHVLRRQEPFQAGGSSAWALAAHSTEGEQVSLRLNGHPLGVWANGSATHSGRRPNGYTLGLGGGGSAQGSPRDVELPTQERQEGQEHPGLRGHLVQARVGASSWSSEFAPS
In short: (§1)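 Native rat receptors: A1 in brain cortical membranes with [3H]CCPA, A2A in brain striatal membranes, from frozen unstripped rat brains. Compounds were first screened at a single high concentration in three independent experiments. Active compounds then had full inhibition curves over at least 3 orders of magnitude of concentration.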

[1] = molecular target: T2, Adenosine receptor A3 (Homo sapiens) (UniProt P0DMS8); experiment: Displacement of [3H]PSB11 from recombinant human adenosine receptor A3 expressed in CHO cell membranes at 1 uM
T2 sequence (whole entry): T1 sequence (P0DMS8 whole entry)
In short: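 Membranes came from CHO cells expressing recombinant receptors (human A1, A2A, A2B, A3; rat A2B, A3). Radioligands were [3H]CCPA for A1 and [3H]PSB-11 or [3H]NECA for A3. A single high concentration was screened first, in three experiments for A1/A2A and two for A2B/A3. Full inhibition curves spanning at least 3 log units were run for potent compounds.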

[2] = molecular target: Adenosine receptor A2a (Rattus norvegicus) (UniProt P30543); experiment: Displacement of [3H]MSX2 from Adenosine receptor A2a in rat brain striatal membranes at 10 uM; format: cell membranes; conditions: Membrane
Sequence of Adenosine receptor A2a (Rattus norvegicus) (P30543 whole entry): as above
In short: as §1

Adenosine receptor A2b = molecular target: T3, Adenosine receptor A2b (Homo sapiens, UniProt P29275); experiment: Displacement of [3H]PSB-603 from recombinant human adenosine receptor A2b expressed in CHO cell membranes
T3 sequence (P29275 whole entry): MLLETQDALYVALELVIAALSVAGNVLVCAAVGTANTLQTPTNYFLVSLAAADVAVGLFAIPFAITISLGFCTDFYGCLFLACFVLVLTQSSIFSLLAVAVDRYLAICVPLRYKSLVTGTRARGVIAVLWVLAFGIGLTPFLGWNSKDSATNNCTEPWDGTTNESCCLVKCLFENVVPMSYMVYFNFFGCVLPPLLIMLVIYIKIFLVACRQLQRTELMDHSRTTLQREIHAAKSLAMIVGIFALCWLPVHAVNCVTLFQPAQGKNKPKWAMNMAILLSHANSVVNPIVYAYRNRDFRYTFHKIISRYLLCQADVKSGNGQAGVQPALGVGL
In short: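 Membranes came from CHO cells expressing recombinant receptors (human A1, A2A, A2B, A3; rat A2B, A3). Radioligands were [3H]CCPA for A1 and [3H]PSB-11 or [3H]NECA for A3. A single high concentration was screened first, in three experiments for A1/A2A and two for A2B/A3.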

[3] = molecular target: T4, Adenosine receptor A1 (Rattus norvegicus) (UniProt P25099); experiment: Displacement of [3H]CCPA from adenosine receptor A1 in rat brain cortical membranes at 10 uM; format: cell membranes; conditions: 1 uM, in the assay text read “at 1 uM” for “at 10 uM”
T4 sequence (whole entry): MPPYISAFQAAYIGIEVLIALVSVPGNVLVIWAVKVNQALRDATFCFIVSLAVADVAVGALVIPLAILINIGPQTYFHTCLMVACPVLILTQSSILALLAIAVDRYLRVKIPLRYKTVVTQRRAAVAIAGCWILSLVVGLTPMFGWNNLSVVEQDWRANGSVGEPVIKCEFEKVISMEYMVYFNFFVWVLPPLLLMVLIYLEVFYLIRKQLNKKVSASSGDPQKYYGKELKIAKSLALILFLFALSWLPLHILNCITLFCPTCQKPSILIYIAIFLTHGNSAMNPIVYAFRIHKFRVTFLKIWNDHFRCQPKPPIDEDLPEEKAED
In short: as §1

Adenosine receptor A1 = molecular target: T5, Adenosine receptor A1 (Rattus norvegicus, UniProt P25099); experiment: Displacement of [3H]CCPA from adenosine receptor A1 in rat brain cortical membranes; format: cell membranes
T5 sequence (P25099 whole entry): T4 sequence (whole entry)
In short: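 Native rat receptors: A1 in brain cortical membranes with [3H]CCPA, A2A in brain striatal membranes, from frozen unstripped rat brains. Compounds were first screened at a single high concentration in three independent experiments.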

Ki (Adenosine receptor A3): > 1 µM
Ki (Adenosine receptor A2a): > 10 µM
inhibition [1]: 3%
inhibition [2]: 35%
Ki (Adenosine receptor A2b): > 1 µM
inhibition [3]: 4%
Ki (Adenosine receptor A1): > 1 µM
Structure (SMILES): Cn1c(=O)c2c(nc3n2CCN(CCc2ccc(O)cc2)C3)n(C)c1=O
